OXTR agonist: activates the human oxytocin receptor. P30559. CHO-OTR cells, Fluo-8 calcium fluorescence; normalized: DMSO 0%, oxytocin 100%. activation, % at 3 µM. 320,000 tested, 0.32% active. AID 2435;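 active means activation above the mean of all tested compounds plus 3 SD, cutoff set per screening run, cut at about 20% in these data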;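 further: peak over basal fluorescence ratio from a 100 s FLIPR kinetic read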
Target sequence (P30559 whole entry, looked up): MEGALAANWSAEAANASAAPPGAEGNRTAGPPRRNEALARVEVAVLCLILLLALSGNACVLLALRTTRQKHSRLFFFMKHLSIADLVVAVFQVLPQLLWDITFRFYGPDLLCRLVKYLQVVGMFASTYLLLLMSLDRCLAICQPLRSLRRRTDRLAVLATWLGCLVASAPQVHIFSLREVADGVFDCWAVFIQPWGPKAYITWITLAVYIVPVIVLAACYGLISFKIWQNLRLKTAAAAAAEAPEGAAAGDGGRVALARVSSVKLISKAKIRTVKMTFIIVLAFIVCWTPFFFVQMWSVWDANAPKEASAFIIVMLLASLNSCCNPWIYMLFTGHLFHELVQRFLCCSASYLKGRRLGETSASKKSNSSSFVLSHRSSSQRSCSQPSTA
OXTR potentiate: potentiators of human oxytocin receptor; P30559; CHO-OTR cells, Fluo-8 calcium fluorescence, potentiator mode; 0% = oxytocin EC15, 100% = EC100; activation, % at 3 µM; 320,000 tested, 0.061% active; AID 2445;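 active means activation above that plate's cutoff, the mean activation of tested compounds plus 3 SD, cut at about 6.6% in these data, passing the limit was not always enough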
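Replication – single well per compound, singlicate · Assay system – CHO cell line stably expressing human OTR · Timing – 6 min pre-incubation, 100 s read · Measure – normalized max/min fluorescence ratio, % activation · Doses – 3.0 µM, one dose · Detection – Fluo-8 calcium dye fluorescence · Probe or stimulus – oxytocin near EC15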
TAAR1 antagonist: antagonists of human TAAR1; 360,000 tested, 1.5% active; inhibition, % at 3 µM; CHO RD-HGA16 TAAR1, Fluo-8 calcium fluorescence, antagonist; AID 624466;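 active means inhibition above a per-plate cutoff, the mean inhibition of test compounds on that plate plus 3 SD, cut at about 49% in these data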
Target sequence (Q96RJ0 whole entry, looked up): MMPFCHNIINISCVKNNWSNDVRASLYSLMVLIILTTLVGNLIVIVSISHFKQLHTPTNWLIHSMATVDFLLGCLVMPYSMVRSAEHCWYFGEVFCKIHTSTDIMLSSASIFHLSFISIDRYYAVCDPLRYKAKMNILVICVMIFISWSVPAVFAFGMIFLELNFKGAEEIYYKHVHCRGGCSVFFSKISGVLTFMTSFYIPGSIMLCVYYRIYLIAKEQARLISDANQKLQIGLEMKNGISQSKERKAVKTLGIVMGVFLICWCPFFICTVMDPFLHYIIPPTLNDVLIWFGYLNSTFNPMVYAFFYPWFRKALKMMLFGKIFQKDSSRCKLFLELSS
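Assay system: RD-HGA16 CHO cells with stable hTAAR1 and Gα16 / Reagent: EC80 β-phenethylamine stimulus / Doses: 3 µM, single point / Timing: dye loading 75 min at 37 °C, then 30 min room temperature / Measured by: Fluo-8 intracellular calcium dye fluorescence, real-time kinetic reads / Controls: vehicle wells and EC80 agonist wells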
TAAR1 agonist: agonists of human TAAR1; CHO RD-HGA16 TAAR1, Fluo-8 calcium fluorescence; vehicle wells 0%, saturating PEA agonist 100%; activation, % at 3 µM; 360,000 tested, 0.99% active;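 active means activation above the mean activation of all test compounds in the run plus 3 SD, cut at about 38% in these data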
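System: CHO-derived RD-HGA16 cells with stable Gα16 and human TAAR1 / Times: 17-24 h plating, Fluo-8 75 min 37 °C, 30 min RT / Technique: calcium-sensitive Fluo-8 signal, excitation 470-495, emission 515-575 nm / Measure: % activation relative to PEA EC100 response / Benchmarks: DMSO and PEA EC100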
V1R ag counter: V1a receptor agonism, counter-screen for OXTR agonists. P37288. CHO-V1R cells, Fluo-8 calcium fluorescence, agonist mode; 0% DMSO, 100% 3 nM vasopressin. activation, % at 3 µM. 320,000 tested, 0.25% active. AID 2797;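 active means activation above the mean activation of all tested compounds plus 3 SD, per screening run, cut at about 20% in these data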;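 further: signal is peak over basal fluorescence ratio across a 100 second FLIPR read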
TAAR1 ag confirm: confirmation of human TAAR1 agonists. CHO RD-HGA16 TAAR1, Fluo-8 calcium fluorescence; scaled: DMSO 0%, maximal phenethylamine 100%. shares compounds with TAAR1 agonist. activation, % at 3 µM. 2,400 tested, 82% active;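 active means activation above a cutoff set at the run's mean compound activation plus 3 SD, cut at about 39% in these data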
Ga16 ag counter: nonselective agonist in parental cells, TAAR1 agonist counter-screen. CHO-Ga16 parental, Fluo-8 calcium fluorescence; normalized to maximal ATP response, DMSO zero. 2,400 tested, 50% active. activation, % at 3 µM. shares compounds with TAAR1 agonist;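 active means activation above the run cutoff, the mean activation over all tested wells plus 3 SD, cut at about 12% in these data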
TAAR1 desensitize: TAAR1 response desensitization, agonist counter-screen. shares compounds with TAAR1 agonist. inhibition, % at 3 µM. AID 651951. CHO RD-HGA16 hTAAR1, Fluo-8 calcium, beta-PEA response inhibition. 2,400 tested, 46% active;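 active means inhibition above the run cutoff, the mean inhibition of all test compounds plus 3 SD, cut at about 49% in these data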;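 further: beta-PEA stimulus applied at its EC80; loss of beta-PEA calcium signal after compound pretreatment read as receptor desensitization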
Ga16 nonsel ant: nonselective Ga16 antagonist in TAAR1 agonist counter-screen. inhibition, % at 3 µM. 2,400 tested, 39% active. CHO-Ga16 ATP-induced calcium, Fluo-8 fluorescence. shares compounds with TAAR1 agonist;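 active means inhibition above the plate's mean compound inhibition plus 3 SD, computed per plate, cut at about 22% in these data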
Each line names hits and unclear results; the compound was inactive in the other large screens (follow-up assays come after a bar, where shown); ! = a repeat was not active. Rows were chosen to be rich in hits. Some 2.3% of all compounds tested hit in one or more screens of this group.

Cc1cccc(N2CCN(C(=S)Nc3ccc4nc(N5CCN(C)CC5)cc(C)c4c3)CC2C)c1 (configuration not stated)	TAAR1 antagonist 85, TAAR1 agonist 93 | TAAR1 ag confirm 103 | Ga16 ag counter 44 | TAAR1 desensitize 94 | Ga16 nonsel ant 35
CCc1ccc(OCC(=O)NNC(=S)NC(=O)C2CCCCC2)c(Br)c1	TAAR1 agonist 80 | TAAR1 ag confirm 78 | Ga16 ag counter 47 | TAAR1 desensitize 62 | Ga16 nonsel ant 45
Cc1cc(C)cc([C@H]2C[C@]34CN(Cc5ccccc5)S(=O)(=O)[C@H]3C[C@H]2O4)c1	none (no result: OXTR agonist, OXTR potentiate, V1R ag counter)
Clc1ccc(Cn2ncc3c(NCc4ccccc4)ncnc32)cc1	TAAR1 agonist 53 | TAAR1 ag confirm 51 | Ga16 ag counter 38 | TAAR1 desensitize inactive | Ga16 nonsel ant 30
C/C(=N\NC(=O)c1nnn(-c2nonc2N)c1-c1ccc2c(c1)OCO2)c1ccccc1	TAAR1 agonist 60 | TAAR1 ag confirm 96 | Ga16 ag counter 46 | TAAR1 desensitize inactive | Ga16 nonsel ant inactive
COc1ccc(CN2CCN(Cc3cccc(OC)c3)C(CCO)C2)cc1 (configuration not stated)	none
C=CCn1c(SCC(=O)NCCc2ccccc2)nnc1C(C)NC(=O)c1cccs1 (configuration not stated)	TAAR1 agonist 49 | TAAR1 ag confirm 66 | Ga16 ag counter inactive | TAAR1 desensitize inactive | Ga16 nonsel ant inactive
COc1cccc(C(=O)N[C@@H](Cc2cccnc2)C(=O)N2CCC[C@H]2C(=O)NCc2ccccc2)c1	none (no result: OXTR agonist, OXTR potentiate, V1R ag counter)
N=c1c2c(-c3ccccc3)c(-c3ccccc3)n(Cc3ccccc3)c2ncn1CCO	TAAR1 agonist 59 | TAAR1 ag confirm 49 | Ga16 ag counter 20 | TAAR1 desensitize inactive | Ga16 nonsel ant inactive
O=C(Nc1ccncc1)Nc1ccc(F)cc1F	TAAR1 agonist 47 | TAAR1 ag confirm 71 | Ga16 ag counter inactive | TAAR1 desensitize inactive | Ga16 nonsel ant inactive
O=C(NC(=S)NNC(=O)c1ccco1)c1ccc(Br)cc1	TAAR1 agonist 94 | TAAR1 ag confirm 92 | Ga16 ag counter 72 | TAAR1 desensitize inactive | Ga16 nonsel ant 32
O=C(O)C1CCC(N2C(=O)C3C4CCC(C4)C3C2=O)CC1 (configuration not stated)	none
Cc1ccc(S(=O)(=O)Nc2ccc(NC(=O)c3c(F)c(F)c(F)c(F)c3F)cc2)cc1	OXTR agonist 37, TAAR1 antagonist 66, TAAR1 agonist 117, V1R ag counter 27 | TAAR1 ag confirm 115 | Ga16 ag counter 71 | TAAR1 desensitize 100 | Ga16 nonsel ant 67
COc1ccc(C2CC(=O)C(c3ccc(C#N)cc3)=CN2Cc2ccccc2)cc1 (configuration not stated)	none (no result: OXTR agonist, OXTR potentiate, V1R ag counter)
Cc1cccc(NC(=O)Nc2ccncc2)c1	TAAR1 agonist 53 | TAAR1 ag confirm 77 | Ga16 ag counter inactive | TAAR1 desensitize inactive | Ga16 nonsel ant inactive
Cc1cnc(C(=O)OCC(=O)Nc2cccc(S(=O)(=O)N3CCOCC3)c2)cn1	none
Cc1ccc(SCc2c(C(=O)N/N=C/c3ccccc3)nnn2-c2nonc2N)cc1	none
COc1ccc(Nc2nc(N)nc(CN3CCc4ccccc4C3)n2)cc1	TAAR1 agonist 44 | TAAR1 ag confirm 88 | Ga16 ag counter inactive | TAAR1 desensitize inactive | Ga16 nonsel ant inactive
COc1ccc(Nc2nc(N)nc(CN3CCC(C)CC3)n2)cc1	none
O=[N+]([O-])c1ccc(S(=O)(=O)Nc2ccncc2)cc1	none
Nc1nc(CN2CCc3ccccc3C2)nc(Nc2ccccc2)n1	TAAR1 agonist 59 | TAAR1 ag confirm 85 | Ga16 ag counter inactive | TAAR1 desensitize inactive | Ga16 nonsel ant inactive
Cc1cccc(C)c1NC(=O)CCCCCC1NC(=O)NC1C (configuration not stated)	none
c1ccc(CN2CCC3CC2c2ccc(N4CCOCC4)cc23)cc1 (configuration not stated)	none (no result: OXTR agonist, OXTR potentiate, V1R ag counter)
CC(C)(C)c1ccc(S(=O)(=O)NC(=O)C2(C)CCN2C(=O)CC2CCCCC2)cc1 (configuration not stated)	none (no result: OXTR agonist, OXTR potentiate, V1R ag counter)
CN1CCN(C(=O)c2cnn3c(C(F)(F)F)cc(-c4cccs4)nc23)CC1	none
CCC(=O)Nc1nc(CC(=O)Nc2ccccc2OC)cs1	none
CCCNC(=O)Cn1c(=O)/c(=C/c2ccc(-c3cccc([N+](=O)[O-])c3)o2)s/c1=C\C(=O)C(C)(C)C	none (no result: OXTR agonist, OXTR potentiate, V1R ag counter)
C[C@]12CCC3c4ccc(O)cc4CCC3C1CC/C2=N\N (some centres not stated)	none
S=C(NCc1ccccc1)NCc1ccc(CNC(=S)NCc2ccccc2)cc1	TAAR1 antagonist 65, TAAR1 agonist 56 | TAAR1 ag confirm 51 | Ga16 ag counter 20 | TAAR1 desensitize 63 | Ga16 nonsel ant 47
CC(C)C1CC(N(C)C)=CC(=S)N1 (configuration not stated)	none (no result: OXTR agonist, OXTR potentiate, V1R ag counter)
COc1cc(NC(=O)c2cnc(N)s2)cc(C(=O)Nc2cccc(C(F)(F)F)c2)c1	none
COc1ccc(/C=C/C(=O)c2ccc([N+](=O)[O-])o2)cc1OC	TAAR1 agonist 59 | TAAR1 ag confirm 47 | Ga16 ag counter 17 | TAAR1 desensitize 49 | Ga16 nonsel ant 31
CCCCC(=O)NNC(=S)NC(=O)c1ccc(C)cc1	TAAR1 agonist 98 | TAAR1 ag confirm 83 | Ga16 ag counter 82 | TAAR1 desensitize inactive | Ga16 nonsel ant 40
CCN(CC)CCNC(=O)c1ccc(Cl)c(S(=O)(=O)Nc2ccc(Cl)cc2)c1	TAAR1 agonist 70! | TAAR1 ag confirm inactive | Ga16 ag counter inactive | TAAR1 desensitize inactive | Ga16 nonsel ant inactive
CCCCCCCCCCCCCCCC[n+]1ccccc1	TAAR1 antagonist 73, TAAR1 agonist 52! (no result: OXTR agonist, OXTR potentiate, V1R ag counter) | TAAR1 ag confirm inactive | Ga16 ag counter inactive | TAAR1 desensitize inactive | Ga16 nonsel ant inactive
CC(=O)C1=C(C)N(Cc2ccc(Br)cc2)C(=S)NC1c1cccc(Br)c1 (configuration not stated)	none (no result: OXTR agonist, OXTR potentiate, V1R ag counter)

Source: PubChem BioAssay (The Scripps Research Institute Molecular Screening Center)
